# hDAT+cocaine = changed human dopamine transporter uptake under cocaine IC80 | Q01959 | LLC-PK1 hDAT cells, [14C]-dopamine uptake with cocaine IC80; actives deviate in either direction | B-score at 10 µM | hit rate 1.3% among 110,000 | AID 449768;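 active means Z score or B-score, a plate-position-corrected score, falls beyond the plate's 99.7% confidence bounds, in either direction; inactive means both scores lie inside the 99.7% bounds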
# Jurkat viability = cytotoxic compounds reducing Jurkat cell viability; hit rate 1.2% among 56,000; inhibition, % at 4 µM; Jurkat E6.1 viability, ATP luminescence, 48 h;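 active means inhibition above the mean inhibition of all tested compounds plus 3 SD, cut at about 28% in these data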
# M1 agonist = agonists of M1 muscarinic receptor | CHO-M1 cells, Fluo-4 calcium fluorescence, agonist mode; active compounds read high | B-score at 10 µM | hit rate 3% among 64,000 | AID 626;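 active means fluorescence rise, raw or as B-score row- and column-corrected plate score, outside the 99.7% band of its plate's samples, either direction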
# D1 mod = allosteric modulators of human D1 dopamine receptor; P21728; HEK293 D1, CRE-luciferase, dopamine EC30 potentiation; actives deviate in either direction; B-score at 10 µM; hit rate 5.9% among 58,000; AID 641;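 active means luminescence count or its row- and column-corrected plate score outside the 99.7% band of the plate's sample wells, on either side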
# HEK293 NFkB inh = lowers PMA/ionomycin-induced NF-kB signal in HEK293 cells | HEK-293 NF-kB luciferase reporter, luminescence | AID 465 | inhibition, % at 3 µM | hit rate 0.21% among 62,000;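 active means inhibition above the mean of all tested compounds plus 3 SD, cut at about 40% in these data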
#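 Signal: luciferase luminescence; Material: HEK-293 cells with stable firefly luciferase reporter driven by four HIV NF-kB elements; Probe or stimulus: PMA with ionomycin; Replication: tested once; Times: 1 h compound pretreatment, then 16 h stimulation at 37 °C, 5% CO2; Benchmarks: DMSO and 10 µM reference inhibitor; Evaluation: per-plate % inhibition versus controls.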
# M1 antagonist = M1 muscarinic receptor (rat) antagonism; CHO-M1 cells, Fluo-4 calcium, ACh EC80 antagonist mode; active compounds read low; B-score at 10 µM; P08482; hit rate 3.4% among 64,000;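 active means calcium fluorescence response, raw or row-and-column corrected B-score, differing from the plate sample mean either way at a set confidence level, mostly lower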
# Target sequence (P08482 whole entry, looked up): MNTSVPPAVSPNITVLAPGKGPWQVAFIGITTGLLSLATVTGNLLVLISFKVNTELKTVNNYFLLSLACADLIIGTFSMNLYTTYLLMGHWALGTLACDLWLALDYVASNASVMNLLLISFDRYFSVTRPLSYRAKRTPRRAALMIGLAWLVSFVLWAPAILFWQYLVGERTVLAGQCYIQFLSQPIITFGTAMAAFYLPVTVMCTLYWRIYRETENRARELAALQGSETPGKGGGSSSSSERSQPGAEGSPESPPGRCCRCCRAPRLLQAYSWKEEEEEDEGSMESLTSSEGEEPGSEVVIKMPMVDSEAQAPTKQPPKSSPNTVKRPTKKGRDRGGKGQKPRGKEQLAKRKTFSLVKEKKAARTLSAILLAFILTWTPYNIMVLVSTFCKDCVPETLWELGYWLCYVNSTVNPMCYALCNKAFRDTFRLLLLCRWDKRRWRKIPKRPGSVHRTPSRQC
# Hits are given with their value; n = inactive; x = no result given. Sampled rows, rich in hits. Any-hit rate of the full collection: about 7.6%.
SMILES,hDAT+cocaine,Jurkat viability,M1 agonist,D1 mod,HEK293 NFkB inh,M1 antagonist
O=C(CC(Sc1ccccc1)c1cccs1)c1ccco1 (stereo not drawn),n,n,n,n,n,n
COC(=O)Nc1ccc(OCc2ccccc2)cc1,n,n,n,n,n,n
CCCCCCC(=O)Nc1c(O)c2ccccc2[nH]c1=O,n,n,n,-3.1,n,n
c1ccc(-c2noc(-c3ccc4ccccc4c3)n2)nc1,n,n,n,-4.4,75,n
O=C1CC(N2CCN(c3cccc(C(F)(F)F)c3)CC2)C(=O)N1c1ccccc1 (stereo not drawn),n,n,n,n,n,n
Cc1c(-n2cc(C(=O)O)c(=O)c3cc(F)c(N4CCCC4)c(F)c32)c(=O)n(-c2ccccc2)n1C,n,x,n,2.69,n,n
CCN(CC)S(=O)(=O)c1ccc(N=Nc2c(C)[nH]n(C(N)=S)c2=O)cc1,-3,x,x,x,x,x
COc1ccc(S(=O)(=O)N(CCCN2CCCC2=O)Cc2cc3c(C)cc(C)cc3[nH]c2=O)cc1,n,n,5.06,n,n,n
CC(C)N(C(=O)CSc1nnc(CNc2ccc(F)cc2)o1)C(C)C,n,x,x,x,x,x
CCN(c1nc(C)cc(OC)n1)S(=O)(=O)c1ccccc1,n,x,x,x,x,x
CC(=O)NC(c1ccco1)c1ccc2cccnc2c1O (stereo not drawn),n,74.5,n,n,n,n
Cc1ccc(Cl)cc1N1CCN(C(=O)C2CCN(c3nnc(-n4cccc4)s3)CC2)CC1,n,41,n,n,n,n
Cc1ccc(NC(=O)CSc2nc3nc(C)cc(C)c3c(=O)[nH]2)cc1,n,x,n,3.89,n,n
CC(C)CNC(=O)C1CC(=O)OC12CCCCC2 (stereo not drawn),n,n,n,n,n,2.1
CNc1cc(CSC)nc(SCc2ccc(Cl)cc2Cl)n1,n,x,x,x,x,x
CC1CCCCN1S(=O)(=O)c1ccc2c(c1)oc(=O)n2CC(=O)O (stereo not drawn),-2.3,n,n,n,n,n
COc1cccc(N2CC(C(=O)Nc3ccc(C(=O)OC(C)C)cc3)CC2=O)c1 (stereo not drawn),3.21,n,x,n,n,x
Cc1nc2cc(C(F)(F)F)ccc2n1C1CCN(C(=O)N2CCOCC2)CC1,n,n,n,n,n,n
COc1ccc(-c2cc(C(F)F)n3ncc(C(=O)N4CCCCC4)c3n2)cc1,2.6,x,x,x,x,x
COc1ccc(-c2nc(N3CCCC3)nc3nn4c(C)cc(C)nc4c23)cc1,x,n,n,n,n,n
CCn1c(CC(=O)Nc2ccccc2F)nnc1SCC(=O)N1CCN(c2ccccc2)CC1,n,n,n,n,n,n
CCCCCCn1ccc(=N)cc1,n,40.9,n,n,n,n
Cc1cc(NC(=O)CSc2nc3c(c(=O)n2Cc2ccccc2)SC(C)C3)no1 (stereo not drawn),n,n,n,5.5,n,n
COC(=O)Cn1c(=N)n(CCN2CCCCC2)c2ccccc21,n,n,n,n,n,n
CC(=O)N1CCc2cc(S(=O)(=O)NC(CC(C)C)C(=O)Nc3cc(C)ccn3)ccc21 (stereo not drawn),n,n,n,-4,n,n
SMILES,hDAT+cocaine,Jurkat viability,M1 agonist,D1 mod,HEK293 NFkB inh,M1 antagonist
O=C(NCCCN1CCCC1=O)Nc1ccc(F)c(Cl)c1,n,x,x,x,x,x
Cc1ccc(S(=O)(=O)NCCC(=O)NCc2ccc3c(c2)OCO3)cc1C,n,n,n,n,n,n
O=C(NCc1ccccc1)C1COc2ccccc2O1 (stereo not drawn),n,x,x,x,x,x
CCOC(=O)N1CCN(c2c(NCCCN(CC)CC)c(=O)c2=O)CC1,n,x,x,x,x,x
Cc1cc(C)cc(OCC(=O)NCC2CCCO2)c1 (stereo not drawn),n,x,n,-4.78,x,n
CNC(=O)c1ccccc1NC(=O)c1cccc(S(=O)(=O)N2CCC(C)CC2)c1,n,n,n,-3.73,n,n
CC(=O)O[C@H]1C[C@@H]2CC[C@@H]3[C@H](CC[C@@]4(C)[C@H]3C[C@H]([N+]3(C)CCCCC3)[C@@H]4OC(C)=O)[C@@]2(C)C[C@@H]1[N+]1(C)CCCCC1,x,x,n,17,x,n
CC(=O)N(Cc1ccco1)C1(C(=O)NC2CCCCC2)CCCCC1,n,x,n,n,n,2.1
CCC(=O)Nc1c(-c2cccs2)c(=O)c2ccccc2n1C,n,n,n,n,n,n
Cc1sc2ncnc(SCC(=O)NC(=O)NCc3ccco3)c2c1C,n,n,n,n,n,n
O=C(CN1CCN(c2ncccn2)CC1)NCCC1=CCCCC1,n,x,n,n,n,n
CCOC(=O)C1(Nc2nccs2)Sc2ccccc2NC1=O (stereo not drawn),n,82.6,n,n,n,n
CC1=C(C(=O)NC(C)c2ccc3c(c2)OCCO3)C2(CCC(C)CC2)OC1=O (stereo not drawn),n,n,n,n,n,n
Cc1ccc(-c2nc(-c3cccnc3)no2)cc1,n,n,n,-4.9,n,n
CCOC(=O)N1CCN(C2OC(=O)c3ccccc32)CC1 (stereo not drawn),n,x,32,x,x,-2
CC1=C(C#N)C(Nc2cc(C)ccn2)(C(F)(F)F)C(=O)N1 (stereo not drawn),n,x,x,x,x,x
Cc1ccc(CNC(=O)C2CC(c3cccc(F)c3)=NO2)cc1 (stereo not drawn),n,x,x,x,x,x
Cc1nnc2c3ccccc3c(-c3ccccc3)nn12,n,n,n,15,n,n
CCCCn1c(=N)n(CC(O)COc2ccc(C)cc2)c2ccccc21 (stereo not drawn),n,n,n,n,n,n
CCC(C)Nc1nc(OC(C(F)(F)F)C(F)(F)F)nc(OC(C(F)(F)F)C(F)(F)F)n1 (stereo not drawn),3.2,x,x,x,x,x
CC1=C(C(=O)OCC2CCCO2)C(c2ccc(C)o2)C2=C(CC(c3ccc(F)cc3)CC2=O)N1 (stereo not drawn),n,n,n,-3.12,n,n
c1ccc2c(N3CCCCCC3)nc(-c3ccncc3)nc2c1,n,x,x,x,x,x
COc1cc2sc(C)nc2c2sccc12,n,n,n,n,n,n
Cc1ccc(-c2c3c(=O)n(C)c(=O)n(C)c3c3nnc4ccccc4n23)cc1,x,n,n,n,n,n
COC(=O)C1CC(O)CN1C(=O)c1ccco1 (stereo not drawn),n,x,x,x,x,x
SMILES,hDAT+cocaine,Jurkat viability,M1 agonist,D1 mod,HEK293 NFkB inh,M1 antagonist
O=C(O)Cn1nnnc1-c1ccc(F)cc1,n,n,-2.04,n,n,n
O=C(c1cc(-c2ccccc2)nc2ccccc12)N1N=C(C(F)F)CC1(O)C(F)F (stereo not drawn),2.9,x,x,x,x,x
Cc1ccc(-c2nc(C#N)c(NCc3ccco3)o2)cc1,-2.84,n,n,n,n,n
C=CCc1cccc2cc(C(=O)N3CCN(C(=O)c4ccco4)CC3)c(=O)oc12,n,n,n,n,n,n
NC(=O)C1CCN(c2ncnc3c(-c4ccccc4)nsc23)CC1,-7.2,n,n,n,n,n
Cc1nc(C)c(C(=O)C2=C(O)C(=O)N(CCN(C)C)C2c2ccccc2)s1 (stereo not drawn),n,n,n,x,n,n
